Reference: ChEMBL document CHEMBL1141285, “Antimicrobial compounds from the Australian desert plant Eremophila neglecta” (2007)
Converted amounts (≈) assume the structure as drawn. The source made the active and inactive calls. No cut-off for these calls is given here.

How the values were obtained:
[1] = test system: Staphylococcus aureus; assay: Antimicrobial activity against Staphylococcus aureus ATCC 29213 by broth microdilution method
[2] = test system: Staphylococcus aureus; assay: Antimicrobial activity against Staphylococcus aureus ATCC 29213 by broth microdilution method; assay type: functional
Summary of the method: (§1)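 Broth microdilution in cation-adjusted MH II broth with 2% DMSO in the 2-fold serial dilutions (final 1% v/v), done in duplicate. Bacteria grown on 5% sheep blood agar at 37 °C. Final inoculum 5 × 10^5 CFU/mL. Plates shaken 10 min, then incubated overnight at 37 °C. MIC is the lowest concentration with no growth in both duplicate wells.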

[3] = test system: Streptococcus pyogenes; assay: Antimicrobial activity against Streptococcus pyogenes ATCC 10389 by broth microdilution method; assay type: functional
Summary of the method: as §1, with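 “brain heart infusion” for “cation-adjusted MH II”, “duplicate.” for “duplicate. Bacteria grown on 5% sheep blood agar at 37 °C.”, “°C with 5% CO2.” for “°C.”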

[4] = test system: Staphylococcus aureus; assay: Antimicrobial activity against Staphylococcus aureus ATCC 25923 by broth microdilution method; assay type: functional
Summary of the method: as §1

[5] = test system: Salmonella typhimurium; assay: Antimicrobial activity against Salmonella Typhimurium ATCC 13311 at 621.5 uM by broth microdilution method; assay type: functional, organism-based; conditions: Salmonella enterica subsp. enterica serovar Typhimurium
[6] = test system: Streptococcus pneumoniae; assay: Antimicrobial activity against Streptococcus pneumoniae ATCC 49619 by broth microdilution method; assay type: functional
Summary of the method: as §1, with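 “brain heart infusion” for “cation-adjusted MH II”, “duplicate.” for “duplicate. Bacteria grown on 5% sheep blood agar at 37 °C.”, “°C with 5% CO2.” for “°C.”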

[7] = test system: Pseudomonas aeruginosa; assay: Antimicrobial activity against Pseudomonas aeruginosa ATCC 27853 at 621.5 uM by broth microdilution method; assay type: functional, organism-based
[8] = test system: Escherichia coli; assay: Antimicrobial activity against Escherichia coli ATCC 25922 at 621.5 uM by broth microdilution method; assay type: functional, organism-based
[9] = test system: Staphylococcus aureus; assay: Antimicrobial activity against Staphylococcus aureus ATCC 29213 at 621.5 uM by broth microdilution method; assay type: functional, organism-based

Compound | MIC [1] | MIC [2] | MBC [2] | MBC [3] | MIC [3] | MBC [4] | MIC [4] | Activity [5] | MBC [6] | MIC [6] | Activity [7] | Activity [8] | Activity [9]
CN[C@H](CC(C)C)C(=O)N[C@H]1C(=O)N[C@@H](CC(N)=O)C(=O)N[C@H]2C(=O)N[C@H]3C(=O)N[C@H](C(=O)N[C@H](C(=O)O)c4cc(O)cc(O)c4-c4cc3ccc4O)[C@H](O)c3ccc(c(Cl)c3)Oc3cc2cc(c3O[C@@H]2O[C@H](CO)[C@@H](O)[C@H](O)[C@H]2O[C@H]2C[C@](C)(N)[C@H](O)[C@H](C)O2)Oc2ccc(cc2Cl)[C@H]1O [VANCOMYCIN] | 0.7 µM (≈ 1.01 µg/mL) | – | – | – | – | – | – | – | – | – | – | – | –
GENTAMICIN | – | 1 µM | – | – | – | – | – | – | – | – | – | – | –
CC(C)=CCC[C@H](C)[C@@H]1CC[C@@H](C)c2c(O)cc(C(=O)O)cc21 | – | 49.3 µM (≈ 15.6 µg/mL) | 49.3 µM (≈ 15.6 µg/mL) | 99 µM (≈ 31.3 µg/mL) | 24.7 µM (≈ 7.82 µg/mL) | 99 µM (≈ 31.3 µg/mL) | 49.3 µM (≈ 15.6 µg/mL) | inactive | 49.3 µM (≈ 15.6 µg/mL) | 24.7 µM (≈ 7.82 µg/mL) | inactive | inactive | –
CC(=O)OCc1cc(O)c2c(c1)[C@H]([C@@H](C)CCC=C(C)C)C[C@H](OC(C)=O)[C@H]2C | – | – | – | – | – | – | – | – | – | – | – | – | inactive
CC(C)=CCCC1=COC2=C(C)C(=O)C(=O)c3c(C)ccc1c32 | – | 25.3 µM (≈ 7.8 µg/mL) | 203 µM (≈ 62.6 µg/mL) | 203 µM (≈ 62.6 µg/mL) | 102 µM (≈ 31.3 µg/mL) | 50.6 µM (≈ 15.6 µg/mL) | 25.3 µM (≈ 7.8 µg/mL) | inactive | 12.7 µM (≈ 3.92 µg/mL) | 6.5 µM (≈ 2 µg/mL) | inactive | inactive | –
CC(C)=CCC[C@H](C)[C@@H]1CC[C@@H](C)c2c(O)cc(CO)cc21 | – | 25.8 µM (≈ 7.8 µg/mL) | 25.8 µM (≈ 7.8 µg/mL) | 12.9 µM (≈ 3.9 µg/mL) | 12.9 µM (≈ 3.9 µg/mL) | 25.8 µM (≈ 7.8 µg/mL) | 25.8 µM (≈ 7.8 µg/mL) | inactive | 12.9 µM (≈ 3.9 µg/mL) | 12.9 µM (≈ 3.9 µg/mL) | inactive | inactive | –
